The source of these data is ChEMBL document CHEMBL4014347, “Targeting Mycolic Acid Transport by Indole-2-carboxamides for the Treatment of Mycobacterium abscessus Infections” (J Med Chem, 2017).

SMILES strings stand for the structures. Values after ≈ are worked out from the molar mass of the structure shown. Active and inactive are the calls of the source. The calls are words filed in the database; no cut-off is given here. Bounds are passed on as bounds.

Series [1] concerns Vero. The series can be described thus: Cytotoxicity against African green monkey Vero cells. In kind it is cell-based. The following applies: Chlorocebus sabaeus.
For series [2], the system named is Mycobacteroides abscessus. In words: Antibacterial activity against non CF patient derived Mycobacterium abscessus subsp. abscessus isolate 3022 rough variant after 3 to 5 days by two fold serial dilution method. The format is functional. In outline:
(§1)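 Broth microdilution in cation-adjusted Mueller−Hinton broth per CLSI; inoculum 5 × 10^6 CFU/mL of exponential-phase bacteria; two-fold serial dilutions, solvent-only wells as control; 30 °C for 3−5 days; MIC read visually and confirmed by absorbance at 560 nm; triplicate on three independent occasions.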

The subject of series [3] is Mycobacteroides abscessus. In words: Antibacterial activity against CF patient derived Mycobacterium abscessus subsp. abscessus rough variant after 3 to 5 days by two fold serial dilution method. In kind it is functional. In outline: as §1
Series [4] concerns Mycobacteroides abscessus. The series can be described thus: Antibacterial activity against non CF patient derived Mycobacterium abscessus subsp. abscessus isolate CIP104536 rough variant after 3 to 5 days by two fold serial dilution method. In kind it is functional. Summed up:
as §1

Series [5] relates to Mycobacteroides abscessus. The series can be described thus: Antibacterial activity against CF patient derived Mycobacterium abscessus subsp. abscessus smooth variant after 3 to 5 days by two fold serial dilution method. In kind it is functional. Summed up: as §1
Series [6] has as its system Mycobacteroides abscessus. In words: Antibacterial activity against CF patient derived Mycobacterium abscessus subsp. massiliense isolate 210 rough variant after 3 to 5 days by two fold serial dilution method. In kind it is functional. In outline:
as §1

The subject of series [7] is Mycobacteroides abscessus. The series can be described thus: Antibacterial activity against Addison's disease patient derived Mycobacterium abscessus subsp. massiliense isolate CIP108297 smooth variant after 3 to 5 days by two fold serial dilution method. In kind it is functional. In outline:
as §1

Series [8] concerns Mycobacteroides abscessus. In words: Antibacterial activity against CF patient derived Mycobacterium abscessus subsp. massiliense isolate 140 smooth variant after 3 to 5 days by two fold serial dilution method. In kind it is functional. In outline: as §1
Series [9] has as its system Mycobacteroides abscessus. The series can be described thus: Antibacterial activity against CF patient derived Mycobacterium abscessus subsp. massiliense isolate 100 smooth variant after 3 to 5 days by two fold serial dilution method. The format is functional. Summed up:
as §1

The subject of series [10] is Mycobacteroides abscessus. The series can be described thus: Antibacterial activity against CF patient derived Mycobacterium abscessus subsp. massiliense isolate 122 smooth variant after 3 to 5 days by two fold serial dilution method. The format is functional. Summed up:
as §1

A short description of series [11]: Antibacterial activity against CF patient derived Mycobacterium abscessus subsp. bolletii isolate 116 smooth variant after 3 to 5 days by two fold serial dilution method. The format is functional. The following applies: Mycobacteroides abscessus. Summed up: as §1
A short description of series [12]: Antibacterial activity against CF patient derived Mycobacterium abscessus subsp. bolletii isolate 112 rough variant after 3 to 5 days by two fold serial dilution method. The format is functional. The following applies: Mycobacteroides abscessus. In outline: as §1
The test system of series [13] is Mycobacteroides abscessus. In words: Antibacterial activity against Mycobacterium abscessus CIP104536 smooth variant assessed as reduction in viable colony forming unit at […] after 4 days by time-kill assay. In kind it is functional.
For series [14], the system named is Mycobacteroides abscessus. In words: Antibacterial activity against Mycobacterium abscessus CIP_OK4-10 harboring MAB_4508 g925c/A309P mutant after 3 to 5 days by two fold serial dilution method. The format is functional. Summed up:
as §1

In series [15] the test system is Mycobacteroides abscessus. The series can be described thus: Antibacterial activity against Mycobacterium abscessus CIP_PIPD1 harboring MAB_4508 g925c/A309P mutant after 3 to 5 days by two fold serial dilution method. The format is functional. Summed up: as §1
Series [16] relates to Mycobacteroides abscessus. The series can be described thus: Inhibition of MmpL3 in Mycobacterium abscessus CIP104536 smooth variant assessed as reduction in trehalose dimycolate synthesis up to 6.2 ug/ml preincubated for 1 hr followed by [14C]acetic acid addition measured after 2 hrs by TLC based autoradiography analysis. Summed up: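 Exponential cultures in 7H9 with OADC exposed to increasing drug concentrations for 1 h at 37 °C with agitation, then labelled with 1 μCi/mL [14C]acetate (56 mCi/mmol) for 2 h; apolar lipids (TMM, TDM) run on TLC in chloroform/methanol/water 40:8:1; MAME and arabinogalactan-bound mycolates in petroleum ether/acetone 95:5; autoradiography.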

Series [17] is described as follows: Protein binding in mouse plasma at 5 uM after 10 mins by LC-MS/MS analysis. In kind it is ADME, cell-free. The following applies: read-out: PPB (converted). In outline:
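Ultracentrifugation method: 5 μM compound in mouse or rat plasma (from DMSO stock), 10 min at 37 °C; total concentration from incubated plasma, unbound from middle-layer supernatant after 200000g for 4.5 h; niflumic acid internal standard, acetonitrile, filtered, LC-MS/MS.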

The nature of series [18]: Permeability of the compound at 25 uM at pH 5 after 4 hrs by LC-MS based PAMPA. The following applies: read-out: permeability. In kind it is physicochemical. In outline:
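PAMPA: 25 μM compound in aqueous buffer at pH 7.4 or 5.0 (pH adjusted with NaOH) in donor plate, triplicate; acceptor membrane coated with GIT-0 lipid, acceptor sink buffer; 4 h at 25 ± 2 °C; donor and acceptor solutions analysed by LC-MS (UPLC).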
For orientation: In PAMPA a lipid-coated filter parts donor from acceptor wells.

Series [19] deals with Cytochrome P450 2D6 (Homo sapiens, UniProt P10635). In words: Inhibition of CYP2D6 in human liver microsomes preincubated for 5 mins followed by NADPH addition measured after 10 mins by LC-MS/MS analysis. The format is ADME. Background: Liver microsomes are vesicles of endoplasmic reticulum, rich in cytochrome P450 enzymes.
Series [20] addresses T1, CYP1A2 (Homo sapiens, UniProt P05177).
T1 sequence (P05177 whole entry): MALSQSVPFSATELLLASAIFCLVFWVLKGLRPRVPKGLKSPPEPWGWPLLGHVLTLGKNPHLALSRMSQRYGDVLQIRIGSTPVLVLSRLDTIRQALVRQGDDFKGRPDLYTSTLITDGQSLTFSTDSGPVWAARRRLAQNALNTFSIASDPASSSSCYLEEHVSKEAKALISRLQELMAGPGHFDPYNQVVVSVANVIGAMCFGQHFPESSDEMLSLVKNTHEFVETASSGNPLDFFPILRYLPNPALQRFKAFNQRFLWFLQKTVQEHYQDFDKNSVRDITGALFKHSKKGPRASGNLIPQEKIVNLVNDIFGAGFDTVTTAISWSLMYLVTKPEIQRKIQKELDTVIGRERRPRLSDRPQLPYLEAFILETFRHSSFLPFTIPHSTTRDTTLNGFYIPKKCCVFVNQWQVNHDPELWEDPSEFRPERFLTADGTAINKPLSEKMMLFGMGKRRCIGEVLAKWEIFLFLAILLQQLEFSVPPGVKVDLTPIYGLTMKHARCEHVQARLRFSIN
In words: Inhibition of CYP1A2 in human liver microsomes preincubated for 5 mins followed by NADPH addition at 10 uM measured after 10 mins by LC-MS/MS analysis relative to control. The format is ADME.

The target in series [21] is CYP2C9 (Homo sapiens, UniProt P11712). The series can be described thus: Inhibition of CYP2C9 in human liver microsomes preincubated for 5 mins followed by NADPH addition at 10 uM measured after 10 mins by LC-MS/MS analysis relative to control. The format is ADME.
The test system of series [22] is Liver. The series can be described thus: Intrinsic clearance in rat liver microsomes at 0.5 uM in presence of NADPH by LC-MS/MS analysis. The format is ADME, microsome. Summed up:
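Compound (0.5 μM) incubated with mouse or rat liver microsomes plus NADPH regenerating system; aliquots every 3 min over 30 min analysed for parent by LC-MS/MS; monoexponential decay rate normalized to microsomal protein, expressed as mL/min/g liver.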

In series [23] the test system is Salmonella typhimurium. The series can be described thus: Mutagenicity in Salmonella typhimurium TA98 in presence of rat liver S9 fraction assessed as increase in revertant colonies at 0.24 to 500 ug/well after 72 hrs by Ames test relative to control. The following applies: salmonella enterica subsp. enterica serovar typhimurium, s9, 72 h. The format is toxicity. In outline:
(§2)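 Reverse mutation at histidine locus in S. typhimurium TA98 (frameshift) and TA100 (base-pair substitution), with and without S9; 0.24−500 μg/well; 37 ± 2 °C for 72 h, triplicates; DMSO vehicle; sodium azide, 2-nitrofluorene, 2-aminoanthracene positive controls; positive if revertants rise ≥2-fold over negative control dose-dependently.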
Background: The Ames test uses bacterial strains that need an amino acid and regain growth without it when mutated back.

Series [24] concerns Salmonella typhimurium. In words: Mutagenicity in Salmonella typhimurium TA98 assessed as increase in revertant colonies at 0.24 to 500 ug/well after 72 hrs by Ames test relative to control. In kind it is toxicity. The following applies: salmonella enterica subsp. enterica serovar typhimurium. In outline:
as §2

CYP2C9, sequence (P11712 whole entry): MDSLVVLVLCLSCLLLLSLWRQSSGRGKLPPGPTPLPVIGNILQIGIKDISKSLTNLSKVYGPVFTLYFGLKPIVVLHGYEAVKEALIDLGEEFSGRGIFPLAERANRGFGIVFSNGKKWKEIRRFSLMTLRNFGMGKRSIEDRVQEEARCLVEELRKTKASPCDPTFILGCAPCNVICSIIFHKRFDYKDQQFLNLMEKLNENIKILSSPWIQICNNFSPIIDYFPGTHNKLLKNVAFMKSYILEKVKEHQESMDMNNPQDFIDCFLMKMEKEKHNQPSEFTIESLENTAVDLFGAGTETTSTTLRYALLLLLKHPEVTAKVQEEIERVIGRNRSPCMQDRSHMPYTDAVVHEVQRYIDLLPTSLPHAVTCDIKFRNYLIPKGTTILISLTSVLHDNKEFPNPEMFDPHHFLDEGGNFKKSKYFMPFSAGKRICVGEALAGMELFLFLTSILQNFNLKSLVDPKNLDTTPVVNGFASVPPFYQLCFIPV
Cytochrome P450 2D6, sequence (P10635 whole entry): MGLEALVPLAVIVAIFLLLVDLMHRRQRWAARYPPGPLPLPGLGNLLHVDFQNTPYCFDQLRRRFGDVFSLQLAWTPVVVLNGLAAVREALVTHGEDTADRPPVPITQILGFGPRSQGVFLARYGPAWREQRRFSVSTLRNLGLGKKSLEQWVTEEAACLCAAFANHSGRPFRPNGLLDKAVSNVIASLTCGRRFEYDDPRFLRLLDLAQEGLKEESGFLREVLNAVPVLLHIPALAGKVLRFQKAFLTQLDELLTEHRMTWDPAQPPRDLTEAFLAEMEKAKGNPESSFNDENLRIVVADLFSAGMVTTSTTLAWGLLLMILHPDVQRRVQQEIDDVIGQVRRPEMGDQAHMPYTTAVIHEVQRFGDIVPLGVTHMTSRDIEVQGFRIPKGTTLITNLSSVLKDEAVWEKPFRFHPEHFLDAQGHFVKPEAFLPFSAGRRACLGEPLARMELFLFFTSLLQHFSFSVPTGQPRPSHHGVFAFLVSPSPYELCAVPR

The IC50 is the point on the concentration scale where inhibition reaches its midpoint. The term MIC denotes the lowest concentration found to suppress growth. By inhibition is commonly meant the percentage by which the read-out fell short of the control. For `O=C(NC1CCCCCC1)c1cc2c(Cl)cc(Cl)cc2[nH]1`, the IC50 was 8 to 16 µg/mL (≈ 24.6 to 49.2 µM) in series [1] and not above 20 µM in [19]. Moreover, the MIC in series [2], in series [3], in series [4], in series [5], in series [6] and in [7] was 0.125 µg/mL (≈ 0.384 µM) each time. The MIC in [8] was 0.125 µg/mL (≈ 0.384 µM); in series [9] it was 0.125 µg/mL (≈ 0.384 µM); in series [10] it was 0.125 µg/mL (≈ 0.384 µM); in [11], 0.25 µg/mL (≈ 0.769 µM); in series [12], 0.125 µg/mL (≈ 0.384 µM); in series [14], 32 µg/mL (≈ 98.4 µM). For the same compound, the MIC in [15] worked out at 32 µg/mL (≈ 98.4 µM). Besides, the outcome in [13] was Active. For the same compound, the inhibition entry in series [16] was “Active”. For the same compound, in series [17], the fraction unbound at 10 min, 5 µM is 0.011. In series [18], the Papp at 4 h, 25 µM is 0.3 ×10⁻⁶ cm/s. The figures for the inhibition at 10 min, 10 µM in series [20] and in series [21] were 19% and 6%, respectively. Besides, in series [22], the CLH came to 6.3 mL/min/g. Also, the “fold change (FC)” value in series [23] and in series [24] was less than 2 in each case.
